Source: PubChem BioAssay
MC4R barr agon: MC4R agonists recruiting beta-arrestin, primary screen, cell-based, luminescence, agonist arm of biased-ligand search; Melanocortin receptor 4 (Homo sapiens), P32245; actives 0.98% (n = 360,000); AID 540308, 2011; activation, % at 8.9 µM; U2OS MC4R beta-arrestin complementation; percent of melanotan II response, DMSO zero;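 active = activation above a per-plate cutoff, the mean activation of sample wells on that plate plus 3 SD, cut at about 8% in these data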
MC4R antagonist: MC4R antagonists of cAMP signaling, primary screen, cell-based, TR-FRET, antagonist arm of biased-ligand search. Melanocortin receptor 4 (Homo sapiens), P32245. MC4R-expressing cells, MTII-stimulated cAMP, LANCE TR-FRET. inhibition, % at 6.5 µM. actives 0.48% (n = 360,000);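 active = inhibition above its plate's cutoff, the mean of tested wells on that plate plus 3 SD, cut at about 29% in these data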
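Test system: U2OS cells stably expressing human melanocortin 4 receptor (MC4R); also added: Melanotan II challenge; compound: 6.5 µM single dose; timing: 30-min compound preincubation, 1-h Melanotan II challenge, 1-h detection, room temperature; signal: Eu-cAMP/anti-cAMP TR-FRET, emission 671 nm; repeats: one well per compound, no replicates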
PREPL inhibitor: PREPL enzyme inhibitors, primary screen, biochemical, fluorescence polarization; Prolyl endopeptidase-like (Homo sapiens), Q4J6C6; actives 0.68% (n = 320,000); inhibition, % at 5.96 µM; recombinant PREPL, fluorescence polarization activity-based probe; in the data active = inhibition above about 43%
Target sequence (Q4J6C6 whole entry, looked up): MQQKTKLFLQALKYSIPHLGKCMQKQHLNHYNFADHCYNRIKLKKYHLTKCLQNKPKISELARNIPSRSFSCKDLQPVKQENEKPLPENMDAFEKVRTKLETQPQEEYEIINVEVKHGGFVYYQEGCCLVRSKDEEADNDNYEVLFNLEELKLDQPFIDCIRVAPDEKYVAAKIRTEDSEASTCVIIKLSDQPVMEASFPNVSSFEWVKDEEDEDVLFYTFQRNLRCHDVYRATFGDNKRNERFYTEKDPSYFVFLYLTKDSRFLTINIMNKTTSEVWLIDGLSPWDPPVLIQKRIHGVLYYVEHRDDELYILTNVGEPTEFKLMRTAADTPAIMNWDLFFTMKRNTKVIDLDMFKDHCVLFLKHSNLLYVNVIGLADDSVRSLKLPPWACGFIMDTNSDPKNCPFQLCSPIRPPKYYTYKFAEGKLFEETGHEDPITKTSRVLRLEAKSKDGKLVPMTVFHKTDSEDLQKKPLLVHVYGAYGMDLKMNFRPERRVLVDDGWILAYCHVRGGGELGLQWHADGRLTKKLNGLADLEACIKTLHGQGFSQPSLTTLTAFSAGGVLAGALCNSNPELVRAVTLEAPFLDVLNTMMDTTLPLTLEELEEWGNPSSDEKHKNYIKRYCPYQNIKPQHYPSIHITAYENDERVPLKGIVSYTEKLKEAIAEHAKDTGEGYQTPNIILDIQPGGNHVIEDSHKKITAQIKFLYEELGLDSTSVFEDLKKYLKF
Hep lipid drop: inhibitors of hepatocyte lipid droplet formation, primary screen, imaging, high-throughput imaging, BODIPY stain; AML12 mouse hepatocytes, oleate lipid droplets; inhibition, % at 6.5 µM; actives 0.4% (n = 240,000); AID 1656, 2009;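 active = lipid droplet intensity inhibited by at least 50%, with more than 500 cells counted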
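Assay system: AML12 hepatocytes (mouse) / Also added: 100 µM oleic acid challenge / Times: overnight treatment with compound plus oleate / Detection: high-content imaging of BODIPY-stained droplets and DAPI nuclei / Evaluation: % inhibition of lipid droplet signal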
NTR1 agonist: agonists of human NTR1, primary screen, imaging, U2OS cells, beta-arrestin-GFP, high content; NTR1-U2OS beta-arrestin-GFP spot imaging, agonist mode; activation, % at 20 µM; actives 0.17% (n = 330,000); Neurotensin receptor type 1 (Homo sapiens), P30989;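 active = activation at or above 40% of the spot to cytoplasm intensity ratio, with at least 20 cells analyzed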
m5-HT2A agonist: mouse Htr2a agonists via beta-arrestin recruitment, primary screen, cell-based, luminescence | 5-hydroxytryptamine receptor 2A (Mus musculus), P35363 | CHO-K1 mHTR2A beta-arrestin complementation; percent of 30 µM serotonin response | activation, % at 7.6 µM | actives 0.66% (n = 360,000) | AID 624169, 2012;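 active = activation above a run cutoff, the mean activation of all tested compounds plus 3 SD, cut at about 14% in these data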
MC4R barr conf: MC4R beta-arrestin agonists, retest, confirmation, cell-based, luminescence, U2OS; U2OS MC4R beta-arrestin recruitment; scaled DMSO 0%, Melanotan II 100%; activation, % at 8.9 µM; actives 31% (n = 2,400); shares compounds with MC4R barr agon; AID 602192, 2012;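 active = mean activation across replicates above the hit cutoff set in the earlier primary screen, cut at about 8% in these data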
MOR DOR agonist: agonists of MOR-DOR heterodimerization, counter-screen for MC4R biased agonist project, cell-based, luminescence | shares compounds with MC4R barr agon | U2OS PathHunter beta-arrestin, beta-gal luminescence; percent of deltorphin B response, DMSO zero | activation, % at 9.2 µM | actives 5.8% (n = 2,400) | AID 602194, 2012;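 active = mean activation across replicates exceeds the hit threshold derived in the earlier primary screen, cut at about 18% in these data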
A number is an active result; 0 = inactive; - = no result shown. Compounds with a hit are over-represented: about 2.7% of the library has one in this group of screens.

SMILES	MC4R barr agon	MC4R antagonist	PREPL inhibitor	Hep lipid drop	NTR1 agonist	m5-HT2A agonist	MC4R barr conf	MOR DOR agonist
Cc1nc(NC(=O)c2ccco2)sc1-c1csc(Nc2ccc(Cl)cc2)n1	10	0	0	-	0	0	9.1	0
Cc1cc(F)cc(-c2cc(C(=O)NCC3CCCCC3)[nH]n2)c1	13	0	-	-	-	0	0	0
CCc1nnc(NC(=O)CCc2c[nH]c3ccccc23)s1	0	0	0	0	0	0	-	-
COC(=O)c1c(NC(=O)CC2SC(N)=NC2=O)sc2c1CCC(C(C)(C)C)C2 (stereo unspecified)	10	0	0	0	0	0	17	0
Cc1cc(NC(=O)CON=C(N)CC(=O)Nc2ccccc2Cl)ccc1Br	0	0	-	-	0	0	-	-
Cc1ccc(S(=O)(=O)N2C[C@H]3C(=O)C[C@@H](c4ccccc4)N(S(=O)(=O)c4cccc(C)c4)[C@H]3C[C@H]2c2ccccc2)cc1	-	-	-	-	-	0	-	-
CCC(C)(C)C1CCC2(CC1)NC(=O)N(CC(=O)N(C)Cc1ccc(OC(F)F)cc1)C2=O (stereo unspecified)	17	0	0	-	0	0	0	0
COc1ccc(CN(Cc2cc3cc(C)ccc3[nH]c2=O)C(=O)N(C)C)cc1	0	0	0	-	0	0	-	-
CC(=O)c1c(C)[nH]c(C(=O)CSc2ncnc3sc(-c4ccccc4)cc23)c1C	25	0	0	0	0	0	16	0
OCc1cccc[n+]1Cc1ccccc1	0	0	0	-	0	0	-	-
Cc1ccc(C(=O)Nc2ccc(C(=O)/C=C/c3cccs3)cc2)cc1	28	0	0	-	0	0	0	0
Cc1ccc(C(=O)NCCNc2nc3cc(C)c(C)cc3cc2C)cc1	15.0	0	0	0	0	0	19.8	0
CC(=O)c1cccc(NC(=O)c2cccc3c(-c4cccc(C(N)=O)c4)coc23)c1	20.1	0	-	-	-	0	0	0
CCc1cc2cccc(C)c2nc1SCC(=O)NC1CCCC1	0	0	0	0	0	0	-	-
CCOc1ccc(NS(=O)(=O)c2ccc(SC)cc2)cc1	11	0	0	0	0	0	0	0
N#CCCCC1(CCCC#N)OCCO1	0	0	-	-	-	0	-	-
Nc1c(N(CCCO)C(=O)C2CCCCC2)c(=O)[nH]c(=O)n1Cc1ccccc1	0	0	0	-	0	0	-	-
C=CCn1c(=S)[nH]c2cc(C(=O)Nc3ccc(OC)c(OC)c3)ccc2c1=O	10.1	0	0	0	0	0	0	0
Cc1ccc(C(=O)c2no[n+]([O-])c2C(=O)c2ccc(C)cc2)cc1	19.0	0	0	0	0	0	0	39.0
COc1ccc(NC(=O)c2c(Nc3ccccc3)sc(C(=O)c3ccc(F)cc3)c2N)cc1	12.1	0	0	0	0	0	13.7	0
CC(C)n1c(O)c(/C=C2\C=Nc3ccccc32)sc1=Nc1ccccc1	13	0	0	-	0	0	0	0
O=C1Nc2ccccc2C(=O)N(C2CCCC2)C1C(=O)NC1CC1 (stereo unspecified)	-	-	-	-	-	0	-	-
Cc1occc1C(=O)Nc1nnc(C(F)(F)F)s1	0	0	0	0	0	0	-	-
O=C(NCc1ccc(F)cc1)c1cc(C2CCCCN2C(=O)CCCc2ccccc2)on1 (stereo unspecified)	0	0	-	-	-	0	-	-
Cn1cc(C(=O)c2ccc(Cl)cc2Cl)cc1C(=O)N/N=C(\N)COc1ccc(F)cc1	0	0	0	0	0	0	-	-
SMILES	MC4R barr agon	MC4R antagonist	PREPL inhibitor	Hep lipid drop	NTR1 agonist	m5-HT2A agonist	MC4R barr conf	MOR DOR agonist
CN(C)CCCN1C(=O)C2CCc3[nH]c4ccccc4c3C2C1=O (stereo unspecified)	0	0	0	0	0	0	-	-
Cc1cc(OCC(=O)Nc2ccc(N3CCN(C(=O)c4ccco4)CC3)cc2)cc(C)c1Cl	0	0	0	0	0	0	-	-
C=CCC[C@H](Cc1ccc(F)cc1)C(=O)OC[C@H](Cc1c[nH]c2ccccc12)NC(=O)[C@H](CC=C)CC(=O)N[C@H](CO)Cc1ccccc1	10.7	0	0	-	0	0	0	0
Cc1ccc(NC(=O)COC(=O)/C=C/c2cccc(Cl)c2)cc1S(=O)(=O)N1CCOCC1	0	0	0	0	0	0	-	-
CC(=O)Nc1ccc(/C(C)=N/NC(=O)c2ccc(COc3ccccc3Cl)o2)cc1	0	0	0	-	0	0	-	-
COc1ccc(CCNC(=O)COc2ccc(-c3ccc(C#N)cc3)cc2)cc1	18.7	0	0	0	0	0	0	27.8
O=C(COC(=O)c1ccc2c(c1)C(=O)N(CCc1ccccc1)C2=O)Nc1ccc(OC(F)F)cc1	13	0	0	0	0	0	10	0
CC(C)c1ccc(NC(=O)COC(=O)/C=C/c2cccc([N+](=O)[O-])c2)cc1	16	0	0	0	0	0	0	0
CC(=O)N1CCN(C(=O)CCc2cc(C(C)(C)C)c(O)c(C(C)(C)C)c2)CC1	0	0	0	0	0	0	-	-
COc1ccccc1CNC(=O)CCNC(=O)C1CCN(S(=O)(=O)c2ccccc2)CC1	0	0	0	0	0	0	-	-
O=Cc1ccc(C(=O)OCC(=O)NC(=O)Nc2ccccc2F)cc1	0	0	0	-	0	0	-	-
CCOc1cc(-c2cc(-c3ccc(C)cc3)nc(N)c2C#N)ccc1O	0	0	0	0	0	0	-	-
O=CNc1cc(-c2cccc(F)c2)cn2c(-c3ccc(F)cc3)cnc12	11.9	0	-	-	-	0	16.4	0
O=C(O)c1ccc(CSc2nnc(-c3ccc(Cl)cc3)o2)cc1	0	0	0	0	0	0	-	-
COc1ccc(-c2cc(NC(C)=O)c3ncc(-c4cccc(C(F)(F)F)c4)n3c2)c(OC)c1	26	0	-	-	-	0	25	0
Cc1ccc(C(=O)NC(=S)Nc2ccc(NC(=O)c3cccc(Cl)c3)cc2)cc1	12.1	0	0	0	0	0	13.3	0
O=c1[nH]nc(Cc2ccc(-c3cccc(Cl)c3)o2)c2ccccc12	13.8	0	0	0	0	0	0	0
COc1ccc(C(=O)Nc2cc(-c3ccc(C)cc3)no2)cc1	9.8	0	-	0	0	0	0	0
